Source: ChEMBL document CHEMBL1681713, “Lead detoxification activities and ADMET hepatotoxicities of a class of novel 5-(1-carbonyl-L-amino-acid)-2,2-dimethyl-[1,3]dithiolane-4-carboxylic acids” (Bioorg Med Chem Lett, 2011)

What was measured:
Kidney [1] = assay: Detoxification activity against lead-induced toxicity in mouse assessed as reduction lead level in kidney per gram of organ at 0.6 mmol/kg, ip qd for 5 days measured 24 hrs last post dose by synchrotron X-ray fluorescence analysis; assay type: functional
Method in brief: (§1)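 Lead-loaded mice were given normal saline vehicle (negative control) or test agent at 0.2, 0.4 or 0.6 mmol/kg. Lead was measured in liver, kidney, left femur and brain and reported as mean ± SD µg Pb/g organ against the NS group.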

Brain [2] = assay: Detoxification activity against lead-induced toxicity in mouse assessed as reduction lead level in brain per gram of organ at 0.2 mmol/kg, ip qd for 5 days measured 24 hrs last post dose by synchrotron X-ray fluorescence analysis; assay type: functional; method in brief: as §1
Kidney [3] = assay: Toxicity in mouse assessed as effect on iron level in kidney per gram of organ at 0.4 mmol/kg, ip qd for 5 days; assay type: organism-based; conditions: in vivo, 120 h
Brain [4] = assay: Toxicity in mouse assessed as effect on manganese level in brain per gram of organ at 0.4 mmol/kg, ip qd for 5 days; assay type: organism-based; conditions: in vivo, 120 h
Brain [5] = assay: Detoxification activity against lead-induced toxicity in mouse assessed as reduction lead level in brain per gram of organ at 0.4 mmol/kg, ip qd for 5 days measured 24 hrs last post dose by synchrotron X-ray fluorescence analysis; assay type: functional; method in brief: as §1
Femur [6] = assay: Detoxification activity against lead-induced toxicity in mouse assessed as reduction lead level in femurs per gram of organ at 0.2 mmol/kg, ip qd for 5 days measured 24 hrs last post dose by synchrotron X-ray fluorescence analysis; assay type: functional; method in brief: as §1
Brain [7] = assay: Toxicity in mouse assessed as effect on iron level in brain per gram of organ at 0.4 mmol/kg, ip qd for 5 days; assay type: organism-based; conditions: in vivo, 120 h
Liver [8] = assay: Toxicity in mouse assessed as effect on iron level in liver per gram of organ at 0.4 mmol/kg, ip qd for 5 days; assay type: organism-based; conditions: in vivo, 120 h
Brain [9] = assay: Toxicity in mouse assessed as effect on calcium level in brain per gram of organ at 0.4 mmol/kg, ip qd for 5 days; assay type: organism-based; conditions: in vivo, 120 h
Liver [10] = assay: Detoxification activity against lead-induced toxicity in mouse assessed as reduction lead level in liver per gram of organ at 0.4 mmol/kg, ip qd for 5 days measured 24 hrs last post dose by synchrotron X-ray fluorescence analysis; assay type: functional; method in brief: as §1
Liver [11] = assay: Toxicity in mouse assessed as effect on copper level in liver per gram of organ at 0.4 mmol/kg, ip qd for 5 days; assay type: organism-based; conditions: in vivo, 120 h
Liver [12] = assay: Detoxification activity against lead-induced toxicity in mouse assessed as reduction lead level in liver per gram of organ at 0.2 mmol/kg, ip qd for 5 days measured 24 hrs last post dose by synchrotron X-ray fluorescence analysis; assay type: functional; method in brief: as §1
Liver [13] = assay: Toxicity in mouse assessed as effect on zinc level in liver per gram of organ at 0.4 mmol/kg, ip qd for 5 days; assay type: organism-based; conditions: in vivo, 120 h
Liver [14] = assay: Detoxification activity against lead-induced toxicity in mouse assessed as reduction lead level in liver per gram of organ at 0.6 mmol/kg, ip qd for 5 days measured 24 hrs last post dose by synchrotron X-ray fluorescence analysis; assay type: functional; method in brief: as §1
Femur [15] = assay: Detoxification activity against lead-induced toxicity in mouse assessed as reduction lead level in femurs per gram of organ at 0.6 mmol/kg, ip qd for 5 days measured 24 hrs last post dose by synchrotron X-ray fluorescence analysis; assay type: functional; method in brief: as §1
Kidney [16] = assay: Detoxification activity against lead-induced toxicity in mouse assessed as reduction lead level in kidney per gram of organ at 0.2 mmol/kg, ip qd for 5 days measured 24 hrs last post dose by synchrotron X-ray fluorescence analysis; assay type: functional; method in brief: as §1
Kidney [17] = assay: Toxicity in mouse assessed as effect on copper level in kidney per gram of organ at 0.4 mmol/kg, ip qd for 5 days; assay type: organism-based; conditions: in vivo, 120 h
[18] = Detoxification activity against lead-induced toxicity in mouse assessed as reduction lead level in urine at 0.4 mmol/kg, ip qd for 5 days measured 24 hrs last post dose by synchrotron X-ray fluorescence analysis; assay type: functional
Method in brief: (§2)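 Lead-loaded mice were given normal saline vehicle, DL-penicillamine or NaDMS (positive controls), or test agent, each at 0.4 mmol/kg; n = 12 per group. Lead was measured in feces and urine and reported as mean ± SD µg Pb/g excrement against the NS group.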

Brain [19] = assay: Toxicity in mouse assessed as effect on zinc level in brain per gram of organ at 0.4 mmol/kg, ip qd for 5 days; assay type: organism-based; conditions: in vivo, 120 h
Kidney [20] = assay: Detoxification activity against lead-induced toxicity in mouse assessed as reduction lead level in kidney per gram of organ at 0.4 mmol/kg, ip qd for 5 days measured 24 hrs last post dose by synchrotron X-ray fluorescence analysis; assay type: functional; method in brief: as §1
Liver [21] = assay: Toxicity in mouse assessed as effect on calcium level in liver per gram of organ at 0.4 mmol/kg, ip qd for 5 days; assay type: organism-based; conditions: in vivo, 120 h
Kidney [22] = assay: Toxicity in mouse assessed as effect on manganese level in kidney per gram of organ at 0.4 mmol/kg, ip qd for 5 days; assay type: organism-based; conditions: in vivo, 120 h
Brain [23] = assay: Toxicity in mouse assessed as effect on copper level in brain per gram of organ at 0.4 mmol/kg, ip qd for 5 days; assay type: organism-based; conditions: in vivo, 120 h
[24] = Detoxification activity against lead-induced toxicity in mouse assessed as reduction lead level in feces at 0.4 mmol/kg, ip qd for 5 days measured 24 hrs last post dose by synchrotron X-ray fluorescence analysis; assay type: functional; method in brief: as §2
Mus musculus = assay: Toxicity in mouse assessed as change in bodyweight at 0.4 mmol/kg, ip qd for 5 days; assay type: organism-based; conditions: in vivo, 120 h
Method in brief: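 Lead-loaded mice were given normal saline vehicle or test agent at 0.4 mmol/kg. Body weights were recorded and compared with the NS group to assess growth.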

Brain [25] = assay: Detoxification activity against lead-induced toxicity in mouse assessed as reduction lead level in brain per gram of organ at 0.6 mmol/kg, ip qd for 5 days measured 24 hrs last post dose by synchrotron X-ray fluorescence analysis; assay type: functional; method in brief: as §1
Femur [26] = assay: Detoxification activity against lead-induced toxicity in mouse assessed as reduction lead level in femurs per gram of organ at 0.4 mmol/kg, ip qd for 5 days measured 24 hrs last post dose by synchrotron X-ray fluorescence analysis; assay type: functional; method in brief: as §1
Liver [27] = assay: Toxicity in mouse assessed as effect on manganese level in liver per gram of organ at 0.4 mmol/kg, ip qd for 5 days; assay type: organism-based; conditions: in vivo, 120 h
Kidney [28] = assay: Toxicity in mouse assessed as effect on zinc level in kidney per gram of organ at 0.4 mmol/kg, ip qd for 5 days; assay type: organism-based; conditions: in vivo, 120 h
Kidney [29] = assay: Toxicity in mouse assessed as effect on calcium level in kidney per gram of organ at 0.4 mmol/kg, ip qd for 5 days; assay type: organism-based; conditions: in vivo, 120 h

In the case of `CC1(C)SC(C(=O)O)C(C(=O)N[C@@H](CC(=O)O)C(=O)O)S1` (stereo not given in full), the Activity (Kidney [1]) is reported as 5.9 µg/g, the Activity (Brain [2]) is reported as 1.69 µg/g and the Activity (Kidney [3]) is reported as 93.98 µg/g. The Activity (Brain [4]) was 0.78 µg/g, the Activity (Brain [5]) was 1.22 µg/g and the Activity (Femur [6]) was 17.21 µg/g. It also gave an Activity (Brain [7]) of 56.37 µg/g, an Activity (Liver [8]) of 154.86 µg/g and an Activity (Brain [9]) of 68.28 µg/g. The Activity (Liver [10]) was 3.82 µg/g, the Activity (Liver [11]) was 3.61 µg/g and the Activity (Liver [12]) was 5.81 µg/g. It also gave an Activity (Liver [13]) of 37.69 µg/g, an Activity (Liver [14]) of 2.77 µg/g and an Activity (Femur [15]) of 9.64 µg/g. The Activity (Kidney [16]) was 7.68 µg/g, the Activity (Kidney [17]) was 3.53 µg/g and the Activity [18] was 2.83 µg/g. It also gave an Activity (Brain [19]) of 34.8 µg/g, an Activity (Kidney [20]) of 7.09 µg/g and an Activity (Liver [21]) of 59.89 µg/g. For the same molecule, the Activity (Kidney [22]) was 1.32 µg/g, the Activity (Brain [23]) was 2.4 µg/g and the Activity [24] was 4.8 µg/g. The Activity (Mus musculus) was 31.1 g, the Activity (Brain [25]) was 0.84 µg/g and the Activity (Femur [26]) was 11.1 µg/g. It also gave an Activity (Liver [27]) of 1.35 µg/g, an Activity (Kidney [28]) of 27.89 µg/g and an Activity (Kidney [29]) of 76.47 µg/g.
